Columns and labels:
[1] = system: Rattus norvegicus; experiment: Antiinflammatory activity in rat assessed as inhibition of carrageenan-induced paw oedema at 10 mg/kg, po after 30 mins; assay type: functional; parameters: scale not given: the % may be the effect or the level left
Method in brief: (§1)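 Rats, six per group, were dosed orally (10 or 20 mg/kg, suspension in 1% carboxymethyl cellulose) before carrageenan paw injection. Paw volume was read by mercury-displacement plethysmography just before and 30 min, 1, 2 and 3 h after carrageenan. %inhibition = 100[1 − (a − x)/(b − y)], with the test group's pre/post volumes set against the vehicle control group's. Reported as mean ± SEM (n = 6) with ANOVA.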

[2] = system: Rattus norvegicus; experiment: Antiinflammatory activity in rat assessed as inhibition of carrageenan-induced paw oedema at 20 mg/kg, po after 30 mins; assay type: functional; parameters: scale not given: the % may be the effect or the level left; method in brief: as §1
[3] = system: Rattus norvegicus; experiment: Antiinflammatory activity in rat assessed as inhibition of carrageenan-induced paw oedema at 10 mg/kg, po after 1 hr; assay type: functional; parameters: scale not given: the % may be the effect or the level left; method in brief: as §1
[4] = system: Rattus norvegicus; experiment: Antiinflammatory activity in rat assessed as inhibition of carrageenan-induced paw oedema at 20 mg/kg, po after 1 hr; assay type: functional; parameters: scale not given: the % may be the effect or the level left; method in brief: as §1
[5] = system: Rattus norvegicus; experiment: Antiinflammatory activity in rat assessed as inhibition of carrageenan-induced paw oedema at 10 mg/kg, po after 2 hrs; assay type: functional; parameters: scale not given: the % may be the effect or the level left; method in brief: as §1
[6] = system: Rattus norvegicus; experiment: Antiinflammatory activity in rat assessed as inhibition of carrageenan-induced paw oedema at 20 mg/kg, po after 2 hrs; assay type: functional; parameters: scale not given: the % may be the effect or the level left; method in brief: as §1
[7] = system: Rattus norvegicus; experiment: Antiinflammatory activity in rat assessed as inhibition of carrageenan-induced paw oedema at 10 mg/kg, po after 3 hrs; assay type: functional; parameters: scale not given: the % may be the effect or the level left; method in brief: as §1
[8] = system: Rattus norvegicus; experiment: Antiinflammatory activity in rat assessed as inhibition of carrageenan-induced paw oedema at 20 mg/kg, po after 3 hrs; assay type: functional; parameters: scale not given: the % may be the effect or the level left; method in brief: as §1
[9] = system: Rattus norvegicus; experiment: Toxicity in Wistar albino rat assessed as ulcer index at 20 mg/kg, ip administered once daily for 3 days; assay type: organism-based; parameters: dose 20 mg/kg, route intraperitoneal; conditions: in vivo, 72 h
Method in brief: (§2)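 Wistar albino rats of either sex (150–200 g), six per group, housed at 25 °C, 45–55% RH, 12-h light/dark cycle and acclimatized one week. Dosing was intraperitoneal as a suspension in 10% v/v Tween-80, with a vehicle-only control group. Animals were fasted 36 h, then pylorus-ligated (Shay method) on day 4 and sacrificed 4 h later for ulcer index. Values are mean ± SEM (n = 6), analysed by one-way ANOVA.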

[10] = system: Mus musculus; experiment: Analgesic activity in Wister albino mice at 10 mg/kg, po after 1 hr by tail-flick test
[11] = system: Mus musculus; experiment: Analgesic activity in Wister albino mouse at 20 mg/kg, po after 1 hr by tail-flick test
[12] = system: Mus musculus; experiment: Analgesic activity in Wister albino mice at 10 mg/kg, po after 2 hrs by tail-flick test
[13] = system: Mus musculus; experiment: Analgesic activity in Wister albino mice at 20 mg/kg, po after 2 hrs by tail-flick test
[14] = system: Mus musculus; experiment: Analgesic activity in Wister albino mice at 10 mg/kg, po after 3 hrs by tail-flick test
[15] = system: Mus musculus; experiment: Analgesic activity in Wister albino mice at 20 mg/kg, po after 3 hrs by tail-flick test
[16] = system: Mus musculus; experiment: Analgesic activity in Wister albino mice at 10 mg/kg, po after 30 mins by tail-flick test
[17] = system: Mus musculus; experiment: Analgesic activity in Wister albino mice at 20 mg/kg, po after 30 mins by tail-flick test
[18] = system: Rattus norvegicus; experiment: Toxicity in Wistar albino rat assessed as ulcer index at 200 mg/kg, ip administered once daily for 3 days; assay type: organism-based; parameters: dose 200 mg/kg, route intraperitoneal; conditions: in vivo, 72 h; method in brief: as §2

Structure (SMILES) | Activity [1] [%] | Activity [2] [%] | Activity [3] [%] | Activity [4] [%] | Activity [5] [%] | Activity [6] [%] | Activity [7] [%] | Activity [8] [%] | UI [9] | Activity [10] [%] | Activity [11] [%] | Activity [12] [%] | Activity [13] [%] | Activity [14] [%] | Activity [15] [%] | Activity [16] [%] | Activity [17] [%] | UI [18]
N#Cc1c(N)nc2[nH]c(=S)[nH]c(=O)c2c1-c1ccc(N2CCCCC2)cc1 | 35 | 45 | 37 | 49 | 45 | 51 | 29 | 36 | 0.58 | 51 | 64 | 55 | 69 | 39 | 47 | 46 | 63 | 
CC(=O)Oc1ccccc1C(=O)O [ASPIRIN] |  |  |  |  |  |  |  |  |  |  |  |  |  |  |  |  |  | 1.73
